Hits are enriched below; roughly 1.9% of the tested compounds scored in any of these assays.
ARFGAP1 inh: rat ARFGAP1 inhibition. Q62848. 0.26% of 360,000 active. Arfgap1-stimulated ARF1 GTP hydrolysis, GDP FP detection. inhibition, % at 16.5 µM;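 active means inhibition above a per-plate limit, mean inhibition of low control wells plus 3 SD, cut at about 25% in these data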
Target sequence (Q62848 1-136 limits assumed): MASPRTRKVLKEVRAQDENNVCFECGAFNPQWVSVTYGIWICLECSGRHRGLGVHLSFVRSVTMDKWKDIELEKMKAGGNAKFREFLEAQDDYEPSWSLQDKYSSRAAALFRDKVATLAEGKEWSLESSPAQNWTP
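Assay system: purified rat His6-Arfgap1 residues 1-136 (GAP domain); Reagent: human Δ17 ARF1 bound to GTP; Dosing: 16.5 µM single point, 1.26% DMSO; Times: GTP hydrolysis reaction 2 h at 25 °C; Signal: FP, GDP Alexa 633 tracer displaced from anti-GDP antibody, 620/688 nm; Measure: % inhibition from polarization.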
PLC-gamma1 inh: PLC-gamma1 (human) inhibition, primary screen. P19174. 0.84% of 370,000 active. purified PLC-gamma1, fluorogenic substrate, fluorescence. inhibition, % at 12.2 µM; in the data active means inhibition above about 9.5%
sPLA2-III inh: Inhibits HGIII-sPLA2 liposome hydrolysis, primary screen | Q9NZ20 | QFRET BODIPY PC-A2 liposome hydrolysis, fluorescence | inhibition, % at 12.2 µM | 0.56% of 370,000 active | AID 743126;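 active means inhibition above mean plus 3 SD of compounds lying within the high and low control bounds, cut at about 19% in these data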
ASAP1 GAP inh: inhibitors of human ASAP1 ArfGAP activity. ASAP1-stimulated ARF1 GTP hydrolysis, GDP FP detection. inhibition, % at 16.5 µM. 0.19% of 360,000 active. AID 624377; in the data active means inhibition above about 25%
Target sequence (Q9ULH1 325-724 limits assumed): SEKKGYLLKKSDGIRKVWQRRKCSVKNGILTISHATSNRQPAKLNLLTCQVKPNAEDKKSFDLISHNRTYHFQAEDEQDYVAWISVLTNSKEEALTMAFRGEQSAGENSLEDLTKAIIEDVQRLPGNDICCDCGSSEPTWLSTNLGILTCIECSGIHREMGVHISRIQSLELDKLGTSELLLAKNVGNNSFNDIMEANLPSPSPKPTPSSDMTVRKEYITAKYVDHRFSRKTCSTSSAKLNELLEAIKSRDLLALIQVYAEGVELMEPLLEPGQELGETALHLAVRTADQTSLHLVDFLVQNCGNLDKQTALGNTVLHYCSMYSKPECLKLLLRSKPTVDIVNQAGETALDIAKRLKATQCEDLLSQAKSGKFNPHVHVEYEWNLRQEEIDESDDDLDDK
PLCb3 inh: inhibitors of human phospholipase C beta3; 0.18% of 370,000 active; Q01970; inhibition, % at 12.2 µM; Purified PLC-beta3, fluorogenic substrate, fluorescence; in the data active means inhibition above about 11%
hGIII sPLA2 conf: human GIII-sPLA2 inhibition, confirmation. shares compounds with sPLA2-III inh. recombinant hGIII-sPLA2, BODIPY PC-A2 QFRET fluorescence. inhibition, % at 12.2 µM. 34% of 2,000 active. AID 743280;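 active means mean inhibition across triplicates above the hit cutoff set in the earlier primary screen, cut at about 19% in these data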
BODIPY interf: optically interferes with 535nm fluorescence in sPLA2 counter-screen. shares compounds with sPLA2-III inh. BODIPY FL product fluorescence interference, QFRET. inhibition, % at 12.2 µM. 8.5% of 2,000 active;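 active means average inhibition above the solvent-only control mean plus 3 SD, cut at about 6% in these data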
535nm interf DR: 535nm optical interference dose response, HGIII-sPLA2 counter-screen. shares compounds with sPLA2-III inh. BODIPY FL product fluorescence interference, cell-free. IC50, µM. 240 tested, under 10 active. AID 743455;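 active means IC50 at or below 10 µM; inactive means IC50 above 10 µM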
Hits are given with their value; 0 = inactive; - = not tested or not shown.

SMILES	ARFGAP1 inh	PLC-gamma1 inh	sPLA2-III inh	ASAP1 GAP inh	PLCb3 inh	hGIII sPLA2 conf	BODIPY interf	others
COC(=O)CCC(=O)N1C2=NC3=C(C(=O)N(Cc4ccc5c(c4)OCO5)C3=O)C3N(C)c4ccccc4[C@]23C[C@H]1CO (stereo not given in full)	-	0	0	-	0	-	-
Cc1ccc(NC(=O)C(C)Sc2nnc(-c3cccnc3)n2-c2ccccc2)cc1 (stereo not given)	0	0	0	0	0	-	-
CCCCNC(=S)NNC(=O)c1ccc(Br)o1	0	0	30	0	0	31	0	535nm interf DR=0
COCCNC(=O)CS(=O)Cc1nc(-c2ccc(OC)cc2)oc1C (stereo not given)	0	0	0	0	0	-	-
CC1CCCN(S(=O)(=O)c2cccc(C(=O)NCCCN3CCCC3=O)c2)C1 (stereo not given)	0	0	19.9	0	0	0	0
Cc1onc(-c2ccccc2)c1-c1n[nH]c(=S)n1-c1ccccc1Cl	0	0	19.3	0	0	23.4	0
C[C@@H]1CCN(C2CC2)S(=O)(=O)c2ccc(N3CCC[C@@H]3CO)cc2O1	-	0	0	-	0	-	-
CCCCNC(=O)C1(C)CCN1C(=O)Cc1ccc(OC)cc1 (stereo not given)	0	0	0	0	0	-	-
O=C(Nc1cccc(NC(=O)c2cccc(F)c2)n1)c1cccc(F)c1	0	0	0	0	0	-	-
Cc1ccc(-c2cn(-c3ccccc3F)c(=S)[nH]2)cc1	0	0	26.9	0	0	23.6	0
S=c1[nH]nc(-c2cc(-c3ccccc3)n[nH]2)n1N=Cc1c[nH]c2ccccc12	-	0	0	-	0	-	-
C[C@@H]1CCCCO[C@H](CN(C)C)[C@H](C)CN([C@@H](C)CO)C(=O)c2cc(NC(=O)Nc3ccc(C(F)(F)F)cc3)ccc2O1	0	0	0	0	0	-	-
COc1ccccc1N1CCN(N=Cc2ccccc2Br)CC1	-	0	19	-	0	0	0
CCOC(=O)C1CC(=O)c2cc(OC)c(OC)cc2C1 (stereo not given)	0	0	0	0	0	-	-
O=C(NNC(=S)Nc1ccc(Br)cc1)c1cccnc1	0	0	19	0	0	31	0	535nm interf DR=0
C[C@@H]1COc2cc(F)ccc2S(=O)(=O)N1C	-	0	0	-	0	-	-
O=c1ccn([C@@H]2O[C@H](CNCC3=Cc4cc(O)ccc4OC3)[C@@H](O)[C@H]2O)c(=O)[nH]1	0	0	19.7	0	0	0	0
O=C(CSc1nnc(NCc2ccccc2)s1)N1CCOCC1	0	0	27.1	0	0	0	0
CN1CCC(=NNc2ccc(S(=O)(=O)N3CCOCC3)cc2[N+](=O)[O-])CC1	0	0	0	0	0	-	-
CCC(=O)NC(=S)Nc1ccc(-c2nc3ccc(C)cc3s2)cc1	0	0	19.3	0	0	0	0
CCCNS(=O)(=O)c1ccc(CCC(=O)N2CCN(CC)CC2)cc1	0	0	21	0	0	0	0
CCCCOC(=O)CCN1C(=O)/C(=C2\SC(=S)N(CCC(=O)OCCCC)C2=O)SC1=S	0	0	22	0	0	0	0
CC(=O)Nc1ccc(NC(C)=C(C#N)C#N)cc1	0	0	19.7	0	0	0	0
COc1ccc(C(=O)C[n+]2ccc3c(c2)nc(Cc2ccccc2)n3C)cc1	-	0	0	-	0	-	-
CCCCCc1nnc(NC(=O)C2CCCO2)s1 (stereo not given)	0	0	0	0	0	-	-
SMILES	ARFGAP1 inh	PLC-gamma1 inh	sPLA2-III inh	ASAP1 GAP inh	PLCb3 inh	hGIII sPLA2 conf	BODIPY interf	others
CCOC(=O)c1sc(N)c(C#N)c1CSc1nc2ccc(C)cc2[nH]1	0	0	0	0	0	-	-
Oc1ccc(/C=N/N(Cc2ccccc2)c2ccccc2)c(O)c1O	0	0	20.4	0	0	30.2	7.4
Cc1cc(N2CCN(c3ccccc3)CC2)n2ncnc2n1	0	0	92.7	0	0	0	0
Cc1ccc2cc(CCNC(=O)c3ccco3)c(=O)[nH]c2c1	0	0	0	0	0	-	-
O=S(=O)(Cc1ccc(Cl)cc1)N1CCCC1	0	0	20.6	0	0	0	0
C[C@H](CO)N1C[C@H](C)[C@@H](CN(C)C(=O)Nc2ccccc2)Oc2ccc(NC(=O)Nc3ccccc3)cc2C1=O	0	0	0	0	0	-	-
O=C(NC(=S)NNC(=O)c1ccccc1O)c1cccc([N+](=O)[O-])c1	0	0	41	0	0	27	0
O=C(Nc1nc(Cc2ccccc2)c(-c2ccccc2)n1Cc1ccccc1)c1ccccc1	-	0	19.5	-	0	0	0
CCOC(=O)c1ccc(N2CCN(c3ccccc3F)CC2)c(NC(=O)Nc2cccc(OC)c2)c1	0	0	21	0	0	0	0
O=C(CN(C(=O)c1csnn1)c1cccc(F)c1)NCc1ccc2c(c1)OCO2	0	0	0	0	0	-	-
O=C(O)c1ccc2c(c1)c1c3n2CCNC3CCC1 (stereo not given)	0	0	0	0	0	-	-
O=C(Nc1ccc(COc2ccccc2)cc1)Oc1ccccc1N1CCOCC1	0	0	25	0	0	0	0
O=c1c2cc3cccnc3nc2ncn1Cc1cccs1	-	0	0	-	0	-	-
COC(=O)N/N=C/c1c(C)nn(-c2cccc(Cl)c2)c1Cl	0	0	20	0	0	0	0
Cc1ccc(NC(=O)C2CCCN(c3nnc(-n4cccc4)s3)C2)cc1C (stereo not given)	-	0	0	-	0	-	-
O=C(N/N=C/c1sc2ccccc2c1O)c1cccc2ccccc12	0	0	31	0	0	0	0
CSc1cccc(NC(=O)OC2CCCCCCCCCCC2)c1	0	0	0	0	0	-	-
C/C(=N\NC(=S)NC1CCCCC1)c1ccc(C#N)cc1	0	0	26.4	0	0	0	0
O=C(C[C@H]1C/C=C\C[C@@H](Cc2ccc(F)cc2)C(=O)O[C@H](c2ccccc2)CNC1=O)N[C@@H](CO)Cc1ccccc1	0	0	0	0	0	-	-
CCOc1ccc(NC(=O)/C=C/c2ccc(OC)cc2)c([N+](=O)[O-])c1	0	0	25.6	0	0	0	0
CC(=O)Nc1cccc(-c2cc(NC(C)=O)c3ncc(-c4cccc(C(C)=O)c4)n3c2)c1	0	0	0	0	0	-	-
COC(=O)C1CC(=O)c2sccc2C1 (stereo not given)	0	0	20	0	0	0	0
C=CCNC(=O)CN1CCC(c2nc3ccccc3[nH]2)CC1	0	0	0	0	0	-	-
NC(=O)c1ccc(NC(=O)COC(=O)CCSc2ccccc2)cc1	0	0	0	0	0	-	-
COC(=O)C1=C(C)N(C)C(=NCc2ccc(OC)cc2)NC1c1cccc(C(F)(F)F)c1 (stereo not given)	0	0	0	0	0	-	-
O=C(CCN1CCC2CCC(C2)C1)c1ccccc1 (stereo not given)	0	0	0	0	0	-	-
Cn1c(NC(=S)Nc2ccccc2)nc2ccccc21	0	0	39	0	0	35	6.3
Nc1ccc(NC(=O)c2cccs2)c(Cl)c1	0	0	22	0	0	0	0
CCC(Oc1ccccc1)C(=O)NCCOC (stereo not given)	0	0	21	0	0	0	0
Cc1nc2c(-c3ccc(F)cc3)cnn2c(N)c1-c1ccccc1	0	0	0	0	0	-	-

High-throughput results deposited in PubChem by The Scripps Research Institute Molecular Screening Center.
